Data from ChEMBL document CHEMBL4219238, “Design, synthesis, molecular modelling and in vitro cytotoxicity analysis of novel carbamate derivatives as inhibitors of Monoacylglycerol lipase” (Bioorg Med Chem, 2018).
Calls of active or inactive are those of the source. The rule behind the calls is not given here.

Legend:
[1] = tested on: B16-F10; assay: Induction of apoptosis in mouse B16F10 cells assessed as necrotic cells at 75 nM after 48 hrs by Annexin V-FITC/propidium iodide staining based flow cytometry (reference value: 5.48%); assay type: functional
[2] = target: T1, Monoglyceride lipase (Mus musculus, UniProt O35678); assay: Inhibition of MAGL in mouse B16-F10 cells using 7-HRA as substrate preincubated for 60 mins followed by substrate addition measured every 2.5 mins for 2 hrs by fluorescence assay; assay type: cell-based; conditions: read-out: IC50
T1 sequence (O35678 whole entry): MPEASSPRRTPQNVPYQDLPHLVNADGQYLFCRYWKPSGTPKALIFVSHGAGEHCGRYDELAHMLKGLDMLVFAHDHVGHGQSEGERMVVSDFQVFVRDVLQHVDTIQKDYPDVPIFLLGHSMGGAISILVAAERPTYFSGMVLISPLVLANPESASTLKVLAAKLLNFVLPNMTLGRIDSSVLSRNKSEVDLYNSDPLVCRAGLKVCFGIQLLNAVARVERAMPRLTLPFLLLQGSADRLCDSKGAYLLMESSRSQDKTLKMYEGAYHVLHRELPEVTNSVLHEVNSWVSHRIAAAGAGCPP

[3] = tested on: B16-F10; assay: Effect on MAGL mRNA expression in mouse B16F10 cells by RT-PCR method; assay type: functional
[4] = Induction of apoptosis in HEK293T cells assessed as live cells at 10 uM after 48 hrs by Annexin V-FITC/propidium iodide staining based flow cytometry (reference value: 82.43%); assay type: cell-based, HEK-293T; conditions: human, read-out: Activity
Method in brief: (§1)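 HEK293T (DMEM with 10% FBS) or MCF7 (DMEM/Ham's F-12 1:1, 10% FBS) cells treated 48 h with 10 μM compound or DMSO. Staining with Alexa Fluor 488 annexin V plus 5 μg/ml PI in HEPES/NaCl/CaCl2 binding buffer; 10,000 cells per sample read by flow cytometry; n = 3, mean ± S.E.M.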

[5] = tested on: MCF7; assay: Induction of apoptosis in human MCF7 cells assessed as late apoptotic cells at 10 uM after 48 hrs by Annexin V-FITC/propidium iodide staining based flow cytometry (reference value: 8.84%); assay type: functional; method in brief: as §1
[6] = tested on: B16-F10; assay: Induction of apoptosis in mouse B16F10 cells assessed as necrotic cells at 10 uM after 48 hrs by Annexin V-FITC/propidium iodide staining based flow cytometry (reference value: 2.62%); assay type: functional
[7] = tested on: HEK-293T; assay: Induction of apoptosis in HEK293T cells assessed as early apoptotic cells at 10 uM after 48 hrs by Annexin V-FITC/propidium iodide staining based flow cytometry (reference value: 7.41%); assay type: cell-based; conditions: human; method in brief: as §1
[8] = tested on: B16-F10; assay: Induction of apoptosis in mouse B16F10 cells assessed as early apoptotic cells at 35 nM after 48 hrs by Annexin V-FITC/propidium iodide staining based flow cytometry (reference value: 1.43%); assay type: functional
[9] = tested on: B16-F10; assay: Induction of apoptosis in mouse B16F10 cells assessed as early apoptotic cells at 10 uM after 48 hrs by Annexin V-FITC/propidium iodide staining based flow cytometry (reference value: 1.75%); assay type: functional
[10] = tested on: B16-F10; assay: Induction of apoptosis in mouse B16F10 cells assessed as live cells at 10 uM after 48 hrs by Annexin V-FITC/propidium iodide staining based flow cytometry (reference value: 88.04%); assay type: functional
[11] = target: T2, Monoglyceride lipase (Mus musculus) (UniProt O35678); assay: Inhibition of MAGL in mouse B16-F10 intact cells at 10 uM using 7-HRA as substrate preincubated for 6 hrs followed by substrate addition by fluorescence assay; assay type: cell-based
T2 sequence (whole entry): T1 sequence (O35678 whole entry)
Method in brief: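 Intact B16-F10 cells cultured 6 h with compound or DMSO, homogenised 30 min at 4 °C in lysis buffer and spun 1,500 × g 5 min. 1 μg lysate assayed with 10 μM 7-HRA (ex 571/em 588 nm); 5-min values reported; mean ± SEM, n = 3.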

[12] = tested on: B16-F10; assay: Induction of apoptosis in mouse B16F10 cells assessed as apoptotic cells after 48 hrs by Annexin V-FITC/propidium iodide staining based flow cytometry
[13] = tested on: B16-F10; assay: Induction of apoptosis in mouse B16F10 cells assessed as live cells at 35 nM after 48 hrs by Annexin V-FITC/propidium iodide staining based flow cytometry (reference value: 79.55%); assay type: functional

IC50 [2]: 13.2 µM | inhibition [11]: Active
Compound: O=C(Nc1cccc(-c2ccc(C(F)(F)F)cc2)c1)OCc1ccco1
Activity [1]: 4.33% | deltaCT [3]: 11.05 | viability at 48 h, 10 µM [4]: 81.4% | Activity [5]: 25.63% | Activity [6]: 14.25% | Activity [7]: 8.13% | Activity [8]: 1.9% | Activity [9]: 3.87% | Activity [10]: 17.8% | Activity [12]: Dose-dependent effect | Activity [13]: 66.12%
